# Assay results published in ChEMBL document CHEMBL3232816, “Substituted E-3-(3-indolylmethylene)1,3-dihydroindol-2-ones with antiproliferative activity. Study of the effects on HL-60 leukemia cells” (2014).
# Where a name gives a salt, the structure may show the parent alone. Activity calls are given as the source filed them. No cut-off for these calls is given here.
# Tests used:
# [1] = Cytotoxicity against human CNS cancer cells after 48 hrs; assay type: functional; settings: Cancer cell lines; for CC50: read-out: LC50 (the source's name)
# Procedure, shortened: (§1)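 NCI 60-line panel. Compounds were dissolved in DMSO and tested at five 10-fold dilutions, the highest 10^-4 M (10^-3 M where footnoted), over 48 h of incubation. The readouts were GI50, TGI and LC50 in μM, with the panel mean also given. Only compounds passing a 10^-5 M single-dose prescreen were tested; some were repeated and averaged over two experiments.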
# [2] = Cytotoxicity against human ovarian cancer cells after 48 hrs; assay type: functional; settings: Cancer cell lines; procedure, shortened: as §1
# [3] = Cytotoxicity against human NSCLC cells after 48 hrs; assay type: functional; procedure, shortened: as §1
# [4] = Cytotoxicity against human leukemia cells after 48 hrs; assay type: functional; settings: for GI50 / TGI: Leukemia cell; procedure, shortened: as §1
# HL-60 [5] = assay: Induction of apoptosis in human HL60 cells assessed as increase in intracellular free Mg2+ level at 1 uM after 24 hrs by Mag-Fura2 probe-based fluorometric analysis; assay type: functional, cell-based
# Procedure, shortened: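 They were loaded with 5 μM Mag-Fura2 for 60 min at 37 °C in the dark, washed, and held 45 min at room temperature. Emission at 510 nm was read with excitation at 335/370 nm. Rmin came from 5 mM EDTA/EGTA then 0.1% Triton X-100, Rmax from MgSO4. Free Mg2+ was calculated with Kd 2.1 mM, in triplicate.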
# HL-60 [6] = assay: Induction of apoptosis in human HL60 cells assessed as increase in caspase proteolytic activity using DEVD as substrate at 1 uM after 24 hrs by fluorometric analysis; assay type: functional, cell-based
# Procedure, shortened: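 After 24 h exposure of HL-60 cells to 1 μM compound or DMSO vehicle, DEVD-hydrolysing caspase (DEVDase) activity was measured fluorometrically in cell extracts. Means ± s.e.m. of three determinations.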
# [7] = Cytotoxicity against human prostate cancer cells after 48 hrs; assay type: functional; settings: Cancer cell lines; for CC50: read-out: LC50 (the source's name); procedure, shortened: as §1
# [8] = Cytotoxicity against human renal cancer cells after 48 hrs; assay type: functional; settings: Cancer cell lines; procedure, shortened: as §1
# HL-60 [9] = assay: Induction of apoptosis in human HL60 cells assessed as increase in intracellular free Ca2+ level at 1 uM after 24 hrs by INDO-1/AM probe-based fluorometric analysis; assay type: functional, cell-based
# Procedure, shortened: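 They were stained with 5 μM INDO-1/AM, excited at 346 nm, and emission read at 405/485 nm. Rmin came from 5 mM EDTA/EGTA plus 5 μM digitonin, Rmax from 10 mM CaCl2. Free Ca2+ was calculated with Kd […]. Means ± s.e.m., n=3.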
# [10] = Cytotoxicity against human breast cancer cells after 48 hrs; assay type: functional; settings: Cancer cell lines; procedure, shortened: as §1
# [11] = Cytotoxicity against human melanoma cells after 48 hrs; assay type: functional; settings: Melanoma cell; procedure, shortened: as §1
# HL-60 [12] = assay: Effect on autophagy in human HL60 cells by LC3 protein processing assay; assay type: functional, cell-based
# HL-60 [13] = assay: Cytotoxicity against human HL60 cells assessed as growth inhibition at 1 uM measured up to 48 hrs; assay type: functional, cell-based
# Procedure, shortened: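 HL-60 cells, RPMI 1640 with 10% fetal calf serum and 2 mM glutamine, 37 °C, 5% CO2. Cells received 1 μM compound diluted from a 10 mmol/L DMSO stock; controls got equal DMSO. Viable cells were counted daily to follow total cell number. Means ± s.e.m. of three determinations.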
# HL-60 [14] = assay: Cell cycle arrest in human HL60 cells assessed as accumulation at G0-G1 phase at 1 uM after 24 hrs by propidium iodide staining-based flow cytometric analysis (reference value: 32.4%); assay type: functional
# HL-60 [15] = assay: Cell cycle arrest in human HL60 cells assessed as accumulation at G2-M phase at 1 uM after 24 hrs by propidium iodide staining-based flow cytometric analysis (reference value: 10.7%); assay type: functional
# HL-60 [16] = assay: Cell cycle arrest in human HL60 cells assessed as accumulation at S phase at 1 uM after 24 hrs by propidium iodide staining-based flow cytometric analysis (reference value: 56.9%); assay type: functional
# HL-60 [17] = assay: Induction of apoptosis in human HL60 cells assessed as increase in oxidative stress at 1 uM after 24 hrs by DCFDA staining; assay type: functional, cell-based
# Procedure, shortened: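 Intracellular peroxides in HL-60 cells treated 24 h with 1 μM compound or DMSO. Cells were loaded with 5 μM DCF-DA for 30 min at 37 °C, then DCF fluorescence was acquired by flow cytometry with logarithmic amplification. Means ± s.e.m., n=3.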
# HL-60 [18] = assay: Induction of apoptosis in human HL60 cells assessed as early apoptotic cells at 1 uM after 24 hrs by annexin V-FLUOS staining-based flow cytometric analysis (reference value: 4%); assay type: functional
# HL-60 [19] = assay: Effect on autophagy in human HL60 cells by acridine orange staining; assay type: functional, cell-based
# [20] = Cytotoxicity against human colon cancer cells after 48 hrs; assay type: functional; settings: Cancer cell lines; for CC50: read-out: LC50 (the source's name); procedure, shortened: as §1
structure (smiles),measurement,setting,value
COc1ccc(CCn2c(Cl)c(/C=C3/C(=O)Nc4ccccc43)c3ccccc32)cc1,GI50,[1],0.34 µM
same,TGI,[1],8.32 µM
same,CC50,[1],58.9 µM
same,GI50,[2],0.34 µM
same,LC50,[2],69.2 µM
same,TGI,[2],13.5 µM
same,GI50,[3],0.43 µM
same,LC50,[3],74.1 µM
same,TGI,[3],15.1 µM
same,GI50,[4],0.35 µM
same,TGI,[4],15.5 µM
same,Activity,HL-60 [5],Active
same,Activity,HL-60 [6],Active
same,GI50,[7],0.35 µM
same,TGI,[7],19.5 µM
same,CC50,[7],55 µM
same,GI50,[8],0.48 µM
same,LC50,[8],72.4 µM
same,TGI,[8],18.6 µM
same,Activity,HL-60 [9],Active
same,GI50,[10],0.32 µM
same,TGI,[10],6.31 µM
same,GI50,[11],0.46 µM
same,LC50,[11],63.1 µM
same,TGI,[11],9.12 µM
same,Activity,HL-60 [12],Active
same,growth inhibition (GI),HL-60 [13],Active
same,Activity,HL-60 [14],16.7%
same,Activity,HL-60 [15],69.3%
same,Activity,HL-60 [16],14%
same,Activity,HL-60 [17],Active
same,Activity,HL-60 [18],50%
same,Activity,HL-60 [19],Active
same,GI50,[20],0.28 µM
same,TGI,[20],1.82 µM
same,CC50,[20],52.5 µM
COc1ccc2c(c1)/C(=C\c1c(Cl)n(Cc3cc(OC)c(OC)c(OC)c3)c3cc(C)c(OC)cc13)C(=O)N2,GI50,[1],16.2 µM
same,TGI,[1],75.9 µM
same,GI50,[2],33.1 µM
same,GI50,[3],20.4 µM
same,TGI,[3],97.7 µM
same,GI50,[4],6.17 µM
same,TGI,[4],77.6 µM
same,GI50,[7],14.5 µM
same,TGI,[7],95.5 µM
same,GI50,[8],29.5 µM
same,GI50,[10],10.2 µM
same,TGI,[10],57.5 µM
same,GI50,[11],14.8 µM
same,TGI,[11],75.9 µM
same,GI50,[20],11 µM
same,TGI,[20],85.1 µM
CC[C@]1(O)C[C@H]2CN(CCc3c([nH]c4ccccc34)[C@@](C(=O)OC)(c3cc4c(cc3OC)N(C=O)[C@H]3[C@@](O)(C(=O)OC)[C@H](OC(C)=O)[C@]5(CC)C=CCN6CC[C@]43[C@@H]65)C2)C1 [VINCRISTINE SULFATE],GI50,[1],0.13 µM
same,GI50,[2],0.32 µM
same,GI50,[3],0.25 µM
same,GI50,[4],0.1 µM
same,GI50,[7],0.13 µM
same,GI50,[8],0.32 µM
same,GI50,[10],0.32 µM
same,GI50,[11],0.16 µM
same,GI50,[20],0.1 µM
O=C1Nc2ccccc2/C1=C\c1c(Cl)n(CCCc2ccccc2)c2ccccc12,GI50,[1],16.6 µM
same,TGI,[1],75.9 µM
same,GI50,[2],12 µM
same,TGI,[2],72.4 µM
same,GI50,[3],14.1 µM
same,TGI,[3],72.4 µM
same,GI50,[4],8.91 µM
same,TGI,[4],50.1 µM
same,GI50,[7],19.1 µM
same,GI50,[8],13.8 µM
same,TGI,[8],67.6 µM
same,GI50,[10],10 µM
same,TGI,[10],72.4 µM
same,GI50,[11],13.8 µM
same,TGI,[11],67.6 µM
same,GI50,[20],12 µM
same,TGI,[20],60.3 µM
O=C1Nc2ccccc2/C1=C\c1c(Cl)n(Cc2ccccc2)c2ccccc12,GI50,[1],16.6 µM
same,TGI,[1],47.9 µM
same,CC50,[1],93.3 µM
same,GI50,[2],20.9 µM
same,LC50,[2],95.5 µM
same,TGI,[2],66.1 µM
same,GI50,[3],14.8 µM
same,TGI,[3],57.5 µM
same,LC50 (concentration giving 50% net cell kill),[4],75.9 µM
same,GI50,[4],3.63 µM
same,TGI,[4],21.4 µM
same,GI50,[7],20.4 µM
same,TGI,[7],55 µM
same,GI50,[8],20.4 µM
same,TGI,[8],70.8 µM
same,GI50,[10],12.9 µM
same,TGI,[10],64.6 µM
same,GI50,[11],8.91 µM
same,LC50,[11],87.1 µM
same,TGI,[11],32.4 µM
same,GI50,[20],19.9 µM
same,TGI,[20],60.3 µM
same,CC50,[20],95.5 µM
COc1ccc2c(c1)/C(=C\c1c(Cl)n(C/C=C/c3ccccc3)c3ccccc13)C(=O)N2,GI50,[1],2.04 µM
same,GI50,[2],2.09 µM
same,TGI,[2],41.7 µM
same,GI50,[3],2.24 µM
same,TGI,[3],37.1 µM
same,GI50,[4],2 µM
same,GI50,[7],2.09 µM
same,TGI,[7],16.2 µM
same,GI50,[8],1.91 µM
same,TGI,[8],30.2 µM
same,GI50,[10],1.86 µM
same,TGI,[10],36.3 µM
same,GI50,[11],2.4 µM
same,TGI,[11],38.9 µM
same,GI50,[20],1.32 µM
same,TGI,[20],21.9 µM
COc1ccc(OC)c2c1NC(=O)/C2=C/c1c(Cl)[nH]c2ccccc12,GI50,[1],2.75 µM
same,TGI,[1],13.5 µM
same,CC50,[1],44.7 µM
same,GI50,[2],2.51 µM
same,LC50,[2],41.7 µM
same,TGI,[2],15.1 µM
same,GI50,[3],3.55 µM
same,LC50,[3],74.1 µM
same,TGI,[3],22.4 µM
same,GI50,[4],1.51 µM
same,TGI,[4],56.2 µM
same,GI50,[7],3.47 µM
same,TGI,[7],19.9 µM
same,CC50,[7],51.3 µM
same,GI50,[8],3.39 µM
same,LC50,[8],53.7 µM
same,TGI,[8],16.2 µM
same,GI50,[10],1.62 µM
same,TGI,[10],12.6 µM
same,CC50,[10]; read-out: LC50 (the source's name),64.6 µM
same,GI50,[11],3.39 µM
same,LC50,[11],46.8 µM
same,TGI,[11],16.2 µM
same,GI50,[20],2.24 µM
same,TGI,[20],8.91 µM
same,CC50,[20],33.9 µM
